This excerpt belongs to a sample that is enriched for hits.
ABCB6 inh 2 = ABCB6 transporter inhibitors, primary screen, K562-ABCB6 cells, flow cytometry, MLPCN library; 0.19% of 360,000 active; K562-ABCB6 porphyrin accumulation, 1 h; active compounds read low; fluorescence ratio to DMSO, % at 10 µM;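 active means fluorescence ratio to DMSO below 75%, the collection mean minus 3 SD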;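 further: signal is porphyrin accumulated inside mitochondria; lower ratio means ABCB6 inhibition with less porphyrin fluorescence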
Target sequence (Q9NP58 whole entry, looked up): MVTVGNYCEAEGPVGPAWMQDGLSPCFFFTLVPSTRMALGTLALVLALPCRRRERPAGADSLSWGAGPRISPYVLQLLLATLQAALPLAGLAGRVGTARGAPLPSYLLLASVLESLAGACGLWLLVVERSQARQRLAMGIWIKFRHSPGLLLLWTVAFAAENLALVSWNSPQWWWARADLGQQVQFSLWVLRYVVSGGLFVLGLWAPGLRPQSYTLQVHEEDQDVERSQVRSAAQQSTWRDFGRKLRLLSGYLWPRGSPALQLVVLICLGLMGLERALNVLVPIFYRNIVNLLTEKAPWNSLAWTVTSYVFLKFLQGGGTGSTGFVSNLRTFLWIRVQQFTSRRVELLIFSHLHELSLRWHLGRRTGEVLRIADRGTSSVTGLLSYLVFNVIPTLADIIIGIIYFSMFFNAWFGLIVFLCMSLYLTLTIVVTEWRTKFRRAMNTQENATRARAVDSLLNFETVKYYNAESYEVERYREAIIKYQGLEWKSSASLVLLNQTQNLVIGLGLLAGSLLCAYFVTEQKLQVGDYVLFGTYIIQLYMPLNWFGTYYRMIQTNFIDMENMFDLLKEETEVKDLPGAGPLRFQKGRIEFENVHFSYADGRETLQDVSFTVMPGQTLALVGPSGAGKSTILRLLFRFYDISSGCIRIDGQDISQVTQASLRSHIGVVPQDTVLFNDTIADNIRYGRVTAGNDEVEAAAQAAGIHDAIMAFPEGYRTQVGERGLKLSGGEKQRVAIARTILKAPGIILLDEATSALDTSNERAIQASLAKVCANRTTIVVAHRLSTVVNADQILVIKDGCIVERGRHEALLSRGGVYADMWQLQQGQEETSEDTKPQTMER
XiGFP reactiv = activators of inactive X chromosome reactivation, primary screen, imaging, XiGFP fibroblasts, GFP high-content imaging, set 2; XiGFP mouse fibroblasts, % GFP-positive cells imaging, 3 d; cells co-treated with 5-aza-dC sensitizer; scaled so ellipticine positive control = 100%; activation, % at 7.58 µM; 0.055% of 360,000 active; AID 743238, 2013;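 active means mean normalized replicate activation at least 10% and every replicate at or above 10%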
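Material: XiGFP fibroblasts, SV40-immortalized. Buffer or medium: DMEM plus 5-aza-dC sensitizer. Compound: single concentration per compound, delivered by pin transfer. Times: 3 days compound exposure. Controls: ellipticine 6 µM.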
Myeloid diff MLP = induction of myeloid progenitor differentiation, primary screen, cell-based, flow cytometry, MLPCN library; ER-HoxA9 myeloid progenitors, lysozyme-GFP differentiation; calls only at 10 µM; 1% of 360,000 active;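 active means normalized GFP-positive differentiation at or above the plate's own cutoff, the solvent-only control mean plus 3 SD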;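 further: cells exposed to compound for four days before flow analysis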
ABCB6 blocker 1 = ABCB6 transporter inhibitors, confirmation, K562-ABCB6 cells, flow cytometry, cherry pick 1 | shares compounds with ABCB6 inh 2 | K562-ABCB6 porphyrin accumulation, 1 h; active compounds read low | ratio response (% of DMSO), % at 10 µM | 700 tested, under 10 active | AID 602430, 2012;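 active means repeat-averaged ratio response below 75% of DMSO, the collection mean minus 3 SD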;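 further: median porphyrin fluorescence at 575 nm with 488 nm excitation from mitochondria; lower ratio means less porphyrin signal so ABCB6 inhibition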
Numbers stand for hits; . = inactive; ? = inconclusive; / = no result given.

SMILES	ABCB6 inh 2	XiGFP reactiv	Myeloid diff MLP	ABCB6 blocker 1
CCOC(=O)N1CCN(C(=O)c2cnn3c(C(F)F)cc(-c4ccc(C)cc4)nc23)CC1	.	/	.	/
CC(C)NC(=O)Nc1ccc2c(c1)C(=O)N([C@@H](C)CO)C[C@H](C)[C@@H](CN(C)Cc1ccc3c(c1)OCO3)OCCCC[C@H](C)O2	/	.	/	/
CCC(=O)Nc1ccc(/C(C)=N\NC(=O)c2ccc(C)s2)cc1	.	/	.	/
CCOC(=O)C1(CCCc2ccccc2)CCN(C(=O)c2ocnc2C)CC1	.	.	.	/
Cc1nc(-c2ccccc2)sc1-c1ccn[nH]1	.	.	.	/
O=C(CCc1ccc(S(=O)(=O)N2CCOCC2)cc1)Oc1ccccc1	62.0	/	.	.
CO[C@@H]1CN(C)C(=O)c2ccc(NC(=O)c3nc4ccccc4s3)cc2OC[C@H](C)N(Cc2cccnc2)C[C@@H]1C	/	.	/	/
CCCC(=O)Nc1ccc2c(c1)OC[C@@H](C)N(C(=O)CC)C[C@H](C)[C@H](OC)CN(C)C2=O	/	.	/	/
Cc1cc(C)c2c(N)c3cccc(C)c3nc2n1	.	.	?	/
O=C(Nc1ccc([N+](=O)[O-])cc1)c1ccc(S(=O)(=O)N2CCCC2)cc1	73.0	.	.	.
CO[C@@H]1CN(C)C(=O)c2cc(NC(=O)C3CCCC3)ccc2OC[C@H](C)N(CCC(F)(F)F)C[C@H]1C	/	.	/	/
O=C1c2ccccc2C(=O)N1Cc1ccco1	.	/	.	/
COc1ccc(CN(C)C[C@H]2Oc3c(NC(=O)C4CCOCC4)cccc3C(=O)N([C@H](C)CO)C[C@@H]2C)cc1	/	.	/	/
C#CCOc1ccccc1CNc1ccccc1	.	.	.	/
C[C@@H]1CN([C@H](C)CO)C(=O)c2cc(NC(=O)Cn3cnnn3)ccc2O[C@@H]1CN(C)Cc1ccncc1	/	.	/	/
O=C(C[C@H]1C[C@H]2c3cc(NS(=O)(=O)c4ccc(F)cc4)ccc3O[C@H]2[C@H](CO)O1)NCc1ccccc1F	/	.	/	/
NC(N)=Nc1nc(CSCC/C(N)=N/S(N)(=O)=O)cs1	72	.	.	.
CCCCCCC(O)(c1ccccc1)C(CN1CCOCC1)c1ccccc1 (stereo not given)	.	.	.	/
O=C(NCC[C@H]1CC[C@@H](NS(=O)(=O)c2ccc(F)cc2)[C@H](CO)O1)c1ccccc1F	/	.	/	/
COC(=O)c1ccc(-c2ccc(F)cc2)nc1C	63.0	.	.	.
CSc1nc(SCC(N)=O)c2c3c(sc2n1)CN(C)CC3	.	/	.	/
CC1=CC(=C2C(=O)c3ccccc3C2=O)C=C(C)N1Cc1ccco1	66.0	.	.	.
COc1ccc(S(=O)(=O)N2CCC(C(=O)NCc3ccccn3)CC2)cc1OC	.	/	.	/
C[C@@H]1CCCCO[C@H](CN(C)S(=O)(=O)c2cn(C)cn2)[C@H](C)CN([C@@H](C)CO)C(=O)c2cc(NC(=O)CCC(F)(F)F)ccc2O1	/	.	/	/
O=C(C[C@H]1C=C[C@@H](NC(=O)c2cccnc2)[C@@H](CO)O1)NCc1ccc(Cl)c(Cl)c1	/	.	/	/
SMILES	ABCB6 inh 2	XiGFP reactiv	Myeloid diff MLP	ABCB6 blocker 1
Cc1ccccc1Cc1c(C)nc2c(C(=O)NCc3ccco3)cnn2c1C	70	/	.	.
C[C@H]1CN([C@@H](C)CO)C(=O)c2c(c3ccccc3n2C)-c2ccccc2CO[C@H]1CN(C)S(=O)(=O)c1ccc(Cl)cc1	/	.	/	/
Cc1ccccc1OCCNC(=O)CSc1ccc(C(F)(F)F)cc1[N+](=O)[O-]	70.0	.	.	.
Cc1nn(Cc2cccc(C(=O)O)c2)c(C)c1[N+](=O)[O-]	.	.	.	/
O=C(Nc1ccccc1)N[C@H]1CC[C@@H](CCn2cc(-c3ccccc3F)nn2)O[C@H]1CO	/	.	/	/
C[C@@H]1CCCCO[C@H](CN(C)Cc2ccccc2)[C@H](C)CN([C@@H](C)CO)C(=O)c2cc(NS(=O)(=O)c3ccc(F)cc3)ccc2O1	/	.	/	/
O=C(Oc1ccc(/C=N/n2cnnc2)cc1)c1cccc([N+](=O)[O-])c1	73	.	.	.
Cc1ccc(N2CC(C(N)=O)CC2=O)cc1 (stereo not given)	.	/	.	/
COCCNC(=O)C(c1cccc(OC)c1)N(C(=O)Cn1nnc2ccccc21)c1cccnc1 (stereo not given)	.	/	.	/
Cc1ccccc1S(=O)(=O)NC(=O)C1(C)CCN1C(=O)C1(c2ccccc2)CC1 (stereo not given)	.	.	.	.
CCC(=O)/C=C1/Sc2ccccc2N1CC	.	/	.	/
O=C(NCCc1ccccn1)c1c(-c2ccccc2)sc2ccccc12	.	.	.	/
C[C@@H]1CN([C@@H](C)CO)C(=O)c2cc(NC(=O)C3CCCCC3)ccc2O[C@@H](C)CCCCO[C@@H]1CN(C)Cc1ccc2c(c1)OCO2	/	.	/	/
COC(=O)C(Cc1c[nH]c2ccccc12)NC(C)=O (stereo not given)	.	/	.	/
Cc1ccccc1NC(=S)NCc1cccn1C	.	.	.	/
Cn1c(=O)c2c(nc(NCCOc3ccc(C(C)(C)C)cc3)n2C)n(C)c1=O	74.0	.	.	.
Cc1ccccc1CSCCNS(C)(=O)=O	44.0	/	.	.
O=C(Nc1cccc2ccccc12)C1CCN(C(=O)NCc2ccccc2)CC1	.	/	.	/
O=C(O)CC(CC(=O)Nc1nncs1)c1ccccc1 (stereo not given)	.	/	.	/
CC1(C)N=C(SCC(=O)Nc2ccccc2)C(c2ccc(Cl)cc2)=N1	.	/	.	/
COc1ccccc1-c1cnc2c(c1)C(=O)N([C@@H](C)CO)C[C@H](C)[C@H](CN(C)C(=O)c1ccccc1)O2	/	.	/	/
CCOC(=O)CN1C(=O)C2(OCCCO2)c2ccccc21	.	/	.	/
CCCc1ccc(S(=O)(=O)NCc2nnc(SC)n2C)cc1	63.0	.	.	.
COCCNC(=O)C[C@H]1CC[C@H]2[C@H](COc3ccc(NC(=O)Cc4ccccc4)cc3C(=O)N2C)O1	/	.	/	/
Cc1c(C(=O)Nc2ccccc2)cn2c(nc3ccccc32)c1C#N	.	.	.	/
C[C@H]1CN([C@@H](C)CO)C(=O)Cc2cc(NS(=O)(=O)c3ccc(Cl)cc3)ccc2O[C@@H]1CN(C)Cc1ccc(C(=O)O)cc1	/	.	/	/
